This is a sample that favours compounds with a hit; in the whole collection about 2.3% have one here.
OXTR ag: human OXTR agonism; activation, % at 3 µM; 320,000 compounds, 0.32% hits; P30559; CHO-OTR cells, Fluo-8 calcium fluorescence; normalized: DMSO 0%, oxytocin 100%;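 active means activation above the mean of all tested compounds plus 3 SD, cutoff set per screening run, cut at about 20% in these data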;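 further: peak over basal fluorescence ratio from a 100 s FLIPR kinetic read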
TAAR1 ag: agonists of human TAAR1. 360,000 compounds, 0.99% hits. activation, % at 3 µM. CHO RD-HGA16 TAAR1, Fluo-8 calcium fluorescence; vehicle wells 0%, saturating PEA agonist 100%;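 active means activation above the mean activation of all test compounds in the run plus 3 SD, cut at about 38% in these data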
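Test system: RD-HGA16 (CHO) cells co-expressing Gα16 and hTAAR1 / Benchmarks: DMSO vehicle as 0%, PEA at EC100 as 100% / Repeats: no replicates (n 1) / Measure: % activation from peak over basal fluorescence ratio, DMSO-to-PEA scaled / Timing: 17-24 h plating, Fluo-8 75 min 37 °C, 30 min RT / Technique: kinetic Fluo-8 calcium fluorescence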
TAAR1 antag: human TAAR1 antagonism | inhibition, % at 3 µM | AID 624466 | CHO RD-HGA16 TAAR1, Fluo-8 calcium fluorescence, antagonist | 360,000 compounds, 1.5% hits;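 active means inhibition above a per-plate cutoff, the mean inhibition of test compounds on that plate plus 3 SD, cut at about 49% in these data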;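 further: 0% = DMSO plus EC80 beta-PEA response and 100% = DMSO alone without agonist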
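test system = CHO RD-HGA16 cells bearing hTAAR1 | replication = singlicate | controls = DMSO-only wells and EC80 β-PEA-stimulated wells | reagent = EC80 β-phenethylamine stimulus | read-out basis = percent inhibition of PEA-evoked calcium signal, max/basal emission ratio | schedule = seeding 17-24 h prior, 75-min 37 °C, 30-min RT dye loading | signal = kinetic Fluo-8 calcium fluorescence measurement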
V1R ag counter: V1a receptor agonism, counter-screen for OXTR agonists; 320,000 compounds, 0.25% hits; CHO-V1R cells, Fluo-8 calcium fluorescence, agonist mode; 0% DMSO, 100% 3 nM vasopressin; activation, % at 3 µM; P37288;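 active means activation above the mean activation of all tested compounds plus 3 SD, per screening run, cut at about 20% in these data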;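 further: signal is peak over basal fluorescence ratio across a 100 second FLIPR read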
Target sequence (P37288 whole entry, looked up): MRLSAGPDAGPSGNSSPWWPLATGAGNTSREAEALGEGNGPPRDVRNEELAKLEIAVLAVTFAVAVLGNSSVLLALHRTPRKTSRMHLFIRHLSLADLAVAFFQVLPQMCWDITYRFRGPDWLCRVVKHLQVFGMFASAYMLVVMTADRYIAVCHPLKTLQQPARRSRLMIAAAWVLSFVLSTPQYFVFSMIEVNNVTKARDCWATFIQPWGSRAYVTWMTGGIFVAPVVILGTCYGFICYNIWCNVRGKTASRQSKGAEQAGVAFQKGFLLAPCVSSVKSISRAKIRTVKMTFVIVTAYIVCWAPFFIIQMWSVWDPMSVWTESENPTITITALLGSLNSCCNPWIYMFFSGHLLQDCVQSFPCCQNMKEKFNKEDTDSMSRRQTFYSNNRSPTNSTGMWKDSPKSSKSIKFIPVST
OXTR potentiate: human OXTR potentiation. 320,000 compounds, 0.061% hits. P30559. activation, % at 3 µM. CHO-OTR cells, Fluo-8 calcium fluorescence, potentiator mode; 0% = oxytocin EC15, 100% = EC100;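 active means activation above that plate's cutoff, the mean activation of tested compounds plus 3 SD, cut at about 6.6% in these data, passing the limit was not always enough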;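 further: 100% uses oxytocin at 75 nM as the full agonist control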
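Replication – single well per compound, singlicate · Assay system – CHO cell line stably expressing human OTR · Timing – 6 min pre-incubation, 100 s read · Measure – normalized max/min fluorescence ratio, % activation · Doses – 3.0 µM, one dose · Detection – Fluo-8 calcium dye fluorescence · Probe or stimulus – oxytocin near EC15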
TAAR1 nonsel count: nonselective antagonist in TAAR1 antagonist counter-screen | shares compounds with TAAR1 antag | counterscreen cell line, calcium fluorescence, antagonist mode | inhibition, % at 3 µM | 2,400 compounds, 77% hits | AID 651780; in the data active means inhibition above about 22%;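 further: CHO-Ga16 host cells stimulated with ATP at an EC80 level; 0% = agonist EC80 plus vehicle and 100% = vehicle without agonist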
TAAR1 ant conf: confirmation of human TAAR1 antagonists | shares compounds with TAAR1 antag | TAAR1-expressing cells, fluorescence antagonist read-out | inhibition, % at 3 µM | 2,400 compounds, 40% hits | AID 651785; in the data active means inhibition above about 49%;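 further: CHO-Ga16 host cells challenged with agonist PEA near its EC80; 0% = agonist at EC80 plus vehicle and 100% = vehicle with no agonist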
Ga16 nonsel ag: nonselective Ga16 agonism, counter-screen. shares compounds with TAAR1 antag. Ga16-expressing cells, calcium fluorescence, agonist counterscreen. activation, % at 3 µM. 2,400 compounds, 18% hits. AID 651953; in the data active means activation above about 12%;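 further: 0% = vehicle wells and 100% = saturating stimulus response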
TAAR1 ag counter: counter-screen for human TAAR1 antagonists: TAAR1 agonists. 2,400 compounds, 2% hits. hTAAR1 cell line, fluorescence activation, agonist mode. shares compounds with TAAR1 antag. AID 651955. activation, % at 3 µM; in the data active means activation above about 37%;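 further: CHO cells stably expressing TAAR1 with calcium dye readout; 0% = DMSO vehicle and 100% = full agonist response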
* marks the source's active call; other numbers are inactive results; . = no result shown.

SMILES	OXTR ag	TAAR1 ag	TAAR1 antag	V1R ag counter	OXTR potentiate	TAAR1 nonsel count	TAAR1 ant conf	Ga16 nonsel ag	TAAR1 ag counter
Cc1ccc(S(=O)(=O)NC(C(=O)OCC(=O)NC(=O)c2cccn2C)C(C)C)cc1 (stereo not given)	1.5	12.4	0.5	3.6	-13.9	.	.	.	.
CC(C)(C)OC(=O)NCc1ccc(CNC(=O)c2nc[nH]c2C(=O)NCc2ccc(CNC(=O)OC(C)(C)C)cc2)cc1	-0.2	7.7	43.2	1.0	-7.6	.	.	.	.
COC(=O)C1(C)CCCC2(C)C3CCC(C(C)C)C(CO)C3C(CO)CC12 (stereo not given)	.	24.8	82.0*	.	.	32.2*	55.0*	13.9*	19.6
COc1cc(CN2CC(=O)N(c3ccccc3Cl)C2=S)cc(OC)c1OC	6.9	24.7	75.0*	11.2	-22.9	49.5*	65.5*	14.2*	18.4
COc1cc(OC)c(C2CC(=O)N3CN(C)CSC3=C2C#N)cc1OC (stereo not given)	-1.1	8.4	-26.6	0.2	-1.9	.	.	.	.
O=C(COC(=O)c1c2c(nc3ccccc13)/C(=C\c1cccs1)CCC2)Nc1ccccc1	1.2	2.5	19.7	0.3	-4.2	.	.	.	.
COc1cccc(NC(=O)CN(C)C(=O)c2cc(-c3ccccc3)nc3ccccc23)c1	-0.8	11.6	69.8*	0.1	-7.4	33.9*	51.0*	9.3	7.0
COc1cc2oc3cc(C#Cc4ccc(N)cc4)ccc3c(=O)c2cc1OC	-1.0	8.4	51.5*	-0.3	1.4	28.7*	34.8	3.3	7.1
COc1ccc(OC)c(/C=C2\NC(=O)NC2=O)c1	0.4	4.9	-18.1	0.4	6.4	.	.	.	.
O=C(NC(=S)Nc1cccc(NC(=S)NC(=O)c2ccccc2)c1)c1ccccc1	.	3.3	15.1	.	.	.	.	.	.
COc1ccc(C2CC(=O)C(c3ccccc3C)=CN2Cc2ccccc2)cc1 (stereo not given)	.	6.9	56.1*	.	.	20.8	36.3	3.7	3.2
O=C(Cn1cccc1C(=O)c1ccccc1)NCc1ccccc1Cl	-1.5	3.1	-33.0	-0.5	-2.0	.	.	.	.
Oc1ccccc1N=N/C(=N/Nc1ccccc1O)c1ccccc1	-0.2	1.4	-1.9	0.1	3.1	.	.	.	.
CC(O)CNc1nc2sc3c(c2c(=O)n1CCc1ccccc1)CCCCC3 (stereo not given)	-0.4	3.9	30.3	-0.6	-14.0	.	.	.	.
COc1ccc(N(CC(=O)Nc2cccc(C(C)=O)c2)S(=O)(=O)c2ccc(NC(C)=O)cc2)cc1	.	17.5	61.5*	.	.	35.2*	54.6*	11.1	11.9
O=C(CCc1ccccc1)N/N=C/c1cccc(O)c1	1.1	-0.8	3.5	0.4	-5.0	.	.	.	.
O=C(O)C1CCCCC1C(=O)Nc1cnn(Cc2ccccc2)c1 (stereo not given)	-0.3	5.0	-4.4	0.1	-15.3	.	.	.	.
CCCCNc1c(-c2ccc(OC)c(Sc3ccc(OC)cc3)c2)nc2cnccn12	-0.8	10.8	74.7*	1.3	-2.9	23.1*	57.0*	3.8	8.5
CCOc1ccccc1NC(=O)CNC(=O)c1nn(-c2ccc(OC)c(OC)c2)c(=O)c2ccccc12	-2.4	17.4	59.8*	-0.5	-5.2	30.1*	41.1	7.1	14.3
Cc1ccc(O)c(NC(=O)c2ccc3c(c2)C(=O)N(Cc2cccnc2)C3=O)c1	4.8	20.7	76.8*	2.8	-11.3	33.8*	59.2*	12.6*	13.7
CC(C)N1CCN(c2ccc(OC[C@H]3CO[C@](Cn4cncn4)(c4ccc(Cl)cc4Cl)O3)cc2)CC1	2.3	28.5	69.9*	1.1	-12.2	31.5*	48.6*	15.4*	14.4
C=CCN(C(=O)Nc1ccc(Cl)cc1)C1CC(=O)N(c2ccc(OC)cc2)C1=O (stereo not given)	2.0	17.6	12.7	1.7	-6.4	.	.	.	.
CC/C(=C(/CC)c1ccc(O)cc1)c1ccc(O)cc1	-0.9	0.3	56.9*	1.8	-5.6	23.2*	37.4	3.9	11.5

Screening data from PubChem.
